For assay [1], the system named is Rattus norvegicus. Nature of the assay: Antiallergic activity in the rat passive cutaneous anaphylaxis (PCA) model after intraperitoneal administration at a dose 5 mg/kg. Type of assay: functional. Particulars: ip. Summed up: (§1)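 Rats passively sensitized by intradermal injection of antiserum dilutions at several back sites, 48 h before iv challenge with 1 mg ovalbumin in 1 mL saline with 0.25% Evans blue. Drug given ip as a suspension in 1% gum tragacanth/saline 10-15 min before challenge. Wheal diameter read 30 min later. Five rats per group. % inhibition taken against control minus extrapolated base value at the highest antiserum concentration. Student's t test.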

The subject of assay [2] is Rattus norvegicus. Put plainly: Compound was tested for antiallergic activity in the rat passive cutaneous anaphylaxis (PCA) model after intraperitoneal administration at a dose 5 mg/kg; I denotes Inactive at 30 mg/kg. In kind it is functional, organism-based. Particulars: in the assay text read “Inactive at 5 mg/kg” for “Inactive at 30 mg/kg”. In short, it runs like this:
as §1

For assay [3], the system named is Rattus norvegicus. Nature of the assay: Compound was tested for antiallergic activity in the rat passive cutaneous anaphylaxis (PCA) model after intraperitoneal administration at a dose 10 mg/kg. Type of assay: functional. The conditions noted are these: ip. In short, it runs like this:
as §1

SMILES strings stand for the structures. Active and inactive are the calls of the source. The calls are words filed in the database; no cut-off is given here.

What is called inhibition in vivo is the relative decrease from the control value, in per cent. Low values mean a response near the control, high ones a response far below the control. On to `O=C(O)c1ccc2nc3c(c(=O)n2c1)SCC3`, for which at 5 mg/kg the inhibition in vivo with Rattus norvegicus [1] was 46%.
Still for that read-out and setting: the same measure for `O=C(Nc1nn[nH]n1)c1ccc2nc3ccsc3c(=O)n2c1`: 100%; for `O=c1c2c(nc3ccc(-c4nnn[nH]4)cn13)CSC2`: 100%; for `Cc1cc2c(=O)n3cc(C(=O)O)ccc3nc2s1`: 100%.
The compound `O=C(Nc1nn[nH]n1)c1ccc2nc3c(c(=O)n2c1)CSC3` displayed an inhibition in vivo at 5 mg/kg in the assay with Rattus norvegicus [1] of 33%.
Take `O=C(Nc1nn[nH]n1)c1ccc2nc3cscc3c(=O)n2c1`: testing at 5 mg/kg in the assay on Rattus norvegicus [1] gave an inhibition in vivo of 49%.
On to `Cc1sc(C)c2c(=O)n3cc(C(=O)O)ccc3nc12`, for which the inhibition in vivo at 5 mg/kg in the assay on Rattus norvegicus [1] worked out at 70%.
The compound `Cc1sc(C)c2c(=O)n3cc(C(=O)Nc4nn[nH]n4)ccc3nc12` had an inhibition in vivo at 5 mg/kg in the assay with Rattus norvegicus [1] of 50%.
`O=C(O)c1ccc2nc3c(c(=O)n2c1)CSC3`: the inhibition entry in the assay with Rattus norvegicus [2] was “inactive”.
In turn, `O=c1c2sccc2nc2ccc(-c3nnn[nH]3)cn12` yielded an inhibition in vivo at 5 mg/kg in the assay with Rattus norvegicus [1] of 70%.
The compound `O=C(O)c1cc(=O)c2c(OCC(O)COc3cccc4oc(C(=O)O)cc(=O)c34)cccc2o1` [CROMOLYN SODIUM] showed an inhibition in vivo at 10 mg/kg with Rattus norvegicus [3] of 89%.
In the assay on Rattus norvegicus [1], `Cc1cc2nc3ccc(C(=O)O)cn3c(=O)c2s1` had an inhibition in vivo at 5 mg/kg of 61%.
In turn, `O=C(O)c1ccc2nc3ccsc3c(=O)n2c1` showed an inhibition in vivo at 5 mg/kg in the assay on Rattus norvegicus [1] of 28%.
Same read-out and setting: in the case of `Cc1cc2c(=O)n3cc(C(=O)Nc4nn[nH]n4)ccc3nc2s1` it was 25%.
Take `O=c1c2c(nc3ccc(-c4nnn[nH]4)cn13)CCS2`: in the assay on Rattus norvegicus [2], the inhibition entry was “inactive”.
In the assay on Rattus norvegicus [1], `O=C(O)c1ccc2nc3cscc3c(=O)n2c1` yielded an inhibition in vivo at 5 mg/kg of 41%.
Same read-out and setting: the same measure for `Cc1sc(C)c2c(=O)n3cc(-c4nnn[nH]4)ccc3nc12`: 47%; for `O=c1c2cscc2nc2ccc(-c3nnn[nH]3)cn12`: 100%.
Consider `Cc1cc2nc3ccc(C(=O)Nc4nn[nH]n4)cn3c(=O)c2s1`, for which, in the assay on Rattus norvegicus [1], the inhibition in vivo at 5 mg/kg turned out to be 21%.
`Cc1cc2c(=O)n3cc(-c4nnn[nH]4)ccc3nc2s1`: 5 mg/kg produced 100% inhibition in vivo in the assay on Rattus norvegicus [1].
Still for that read-out and setting: the same measure for `Cc1cc2nc3ccc(-c4nnn[nH]4)cn3c(=O)c2s1`: 51%.

The record behind these values is ChEMBL document CHEMBL1122637, “Synthesis and antiallergy activity of 10-oxo-10H-pyrido[1,2-a]thieno[3,2-d]pyrimidines and 10-oxo-10H-pyrido[1,2-a]thieno[3,4-d]pyrimidines” (1984).
